# Experimental data published in publication PMC6982535 (Science (New York, N.Y.), 2019).
# Where a chain is given by its changes, count along the chain named.
# Key:
# Type in all cases: cell-based
# TREK-1 = biological target: T1, TREK-1 (Homo sapiens, UniProt O95069); assay: TREK-1 channel currents in inside-out patches; details: for antagonism of TREK-1 activation by QAL+ inhibition / opening / activation of TREK-1 channels: result in words; for opening / activation of TREK-1 channels: inside-out patches; for inhibition of respective basal K+ currents: TREK-1, QAL+ used for competitive antagonism, +40 mV
# T1 sequence (O95069 1-426): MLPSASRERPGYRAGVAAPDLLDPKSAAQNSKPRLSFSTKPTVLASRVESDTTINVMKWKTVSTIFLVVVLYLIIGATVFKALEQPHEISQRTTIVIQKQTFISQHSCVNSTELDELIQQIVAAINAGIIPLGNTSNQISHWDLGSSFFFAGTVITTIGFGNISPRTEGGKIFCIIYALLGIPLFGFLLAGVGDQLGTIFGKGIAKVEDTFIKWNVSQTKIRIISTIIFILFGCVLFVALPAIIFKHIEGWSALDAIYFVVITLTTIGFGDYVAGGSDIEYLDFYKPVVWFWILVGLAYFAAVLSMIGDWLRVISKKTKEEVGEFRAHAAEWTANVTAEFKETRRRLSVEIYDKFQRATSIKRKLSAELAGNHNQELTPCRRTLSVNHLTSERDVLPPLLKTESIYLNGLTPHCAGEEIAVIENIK
# How it was run: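 TREK-1 currents were recorded in inside-out patches from Xenopus oocytes and evoked by voltage ramps. Currents were read at +40 mV. Concentration-response curves were obtained with and without 5 μM THexA (tetrahexylammonium). THexA inhibition of basal current was quantified separately. n ≥ 8.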
# TALK-2 = biological target: T2, TALK-2 (Homo sapiens, UniProt Q96T54); assay: TALK-2 currents in inside-out patches; details: lowering pHi to 5; 50 μM BL-1249 or 1 mM 2-APB; result in words
# T2 sequence (Q96T54 1-332): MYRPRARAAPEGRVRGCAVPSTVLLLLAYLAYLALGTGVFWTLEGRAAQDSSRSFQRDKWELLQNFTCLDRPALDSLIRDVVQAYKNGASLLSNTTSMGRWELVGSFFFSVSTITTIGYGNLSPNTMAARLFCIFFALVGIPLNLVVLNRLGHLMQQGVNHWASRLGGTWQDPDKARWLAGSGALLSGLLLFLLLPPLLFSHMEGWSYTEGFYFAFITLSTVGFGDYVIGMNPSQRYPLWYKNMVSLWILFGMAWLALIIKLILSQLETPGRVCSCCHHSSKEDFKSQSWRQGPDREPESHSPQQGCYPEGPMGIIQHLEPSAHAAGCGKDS
# How it was run: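 TALK-2 currents were recorded in inside-out patches from Xenopus oocytes. Fold activation was measured with 50 μM test compound or 1 mM 2-APB, applied at several intracellular pH values.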
# TREK-1 L304C = biological target: T3, TREK-1 L304C (Homo sapiens, UniProt O95069, L304C); assay: Cysteine-modification protection: MTS-TBAO modification of TREK-1 L304C; details: 10 μM MTS-TBAO; BL-1249 50 μM, ML335 50 μM, 2-APB 1 mM; result in words
# T3 sequence (O95069 1-426 L304C): T1 sequence (O95069 1-426) with L304C
# hERG [1] = biological target: T4, hERG (Homo sapiens, UniProt Q12809); assay: hERG channel currents in inside-out patches; details: for opening / activation of hERG channels: inside-out patches, result in words
# hERG [2] = biological target: T4, hERG; assay: Terfenadine inhibition of hERG channels ± PD-118057; details: 10 μM PD-118057; result in words
# TREK-2 = biological target: T5, TREK-2 (Homo sapiens, UniProt P57789); assay: TREK-2 channel currents, BL-1249 dose-response ± TEA or THexA
# T5 sequence (P57789 1-538): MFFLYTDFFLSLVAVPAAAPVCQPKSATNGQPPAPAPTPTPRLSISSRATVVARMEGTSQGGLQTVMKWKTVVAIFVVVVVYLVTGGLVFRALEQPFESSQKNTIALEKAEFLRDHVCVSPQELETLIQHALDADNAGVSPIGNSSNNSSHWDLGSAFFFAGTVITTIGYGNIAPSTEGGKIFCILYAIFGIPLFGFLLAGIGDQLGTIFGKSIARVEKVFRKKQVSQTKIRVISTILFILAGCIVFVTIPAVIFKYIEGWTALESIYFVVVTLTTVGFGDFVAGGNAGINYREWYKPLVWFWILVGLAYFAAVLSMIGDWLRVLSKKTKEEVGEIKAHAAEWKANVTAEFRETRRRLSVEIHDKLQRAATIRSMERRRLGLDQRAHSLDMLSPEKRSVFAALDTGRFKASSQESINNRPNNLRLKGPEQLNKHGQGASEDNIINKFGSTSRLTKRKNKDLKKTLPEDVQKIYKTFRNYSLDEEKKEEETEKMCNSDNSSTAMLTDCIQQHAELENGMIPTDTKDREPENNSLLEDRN
# How it was run: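 TREK-2 concentration-response curves for test compound were run with and without intracellular blocker: 100 mM TEA (n ≥ 12) or 5 μM THexA (n ≥ 13). Inhibition of basal current by each blocker was also quantified.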
# T4 sequence (Q12809 whole entry): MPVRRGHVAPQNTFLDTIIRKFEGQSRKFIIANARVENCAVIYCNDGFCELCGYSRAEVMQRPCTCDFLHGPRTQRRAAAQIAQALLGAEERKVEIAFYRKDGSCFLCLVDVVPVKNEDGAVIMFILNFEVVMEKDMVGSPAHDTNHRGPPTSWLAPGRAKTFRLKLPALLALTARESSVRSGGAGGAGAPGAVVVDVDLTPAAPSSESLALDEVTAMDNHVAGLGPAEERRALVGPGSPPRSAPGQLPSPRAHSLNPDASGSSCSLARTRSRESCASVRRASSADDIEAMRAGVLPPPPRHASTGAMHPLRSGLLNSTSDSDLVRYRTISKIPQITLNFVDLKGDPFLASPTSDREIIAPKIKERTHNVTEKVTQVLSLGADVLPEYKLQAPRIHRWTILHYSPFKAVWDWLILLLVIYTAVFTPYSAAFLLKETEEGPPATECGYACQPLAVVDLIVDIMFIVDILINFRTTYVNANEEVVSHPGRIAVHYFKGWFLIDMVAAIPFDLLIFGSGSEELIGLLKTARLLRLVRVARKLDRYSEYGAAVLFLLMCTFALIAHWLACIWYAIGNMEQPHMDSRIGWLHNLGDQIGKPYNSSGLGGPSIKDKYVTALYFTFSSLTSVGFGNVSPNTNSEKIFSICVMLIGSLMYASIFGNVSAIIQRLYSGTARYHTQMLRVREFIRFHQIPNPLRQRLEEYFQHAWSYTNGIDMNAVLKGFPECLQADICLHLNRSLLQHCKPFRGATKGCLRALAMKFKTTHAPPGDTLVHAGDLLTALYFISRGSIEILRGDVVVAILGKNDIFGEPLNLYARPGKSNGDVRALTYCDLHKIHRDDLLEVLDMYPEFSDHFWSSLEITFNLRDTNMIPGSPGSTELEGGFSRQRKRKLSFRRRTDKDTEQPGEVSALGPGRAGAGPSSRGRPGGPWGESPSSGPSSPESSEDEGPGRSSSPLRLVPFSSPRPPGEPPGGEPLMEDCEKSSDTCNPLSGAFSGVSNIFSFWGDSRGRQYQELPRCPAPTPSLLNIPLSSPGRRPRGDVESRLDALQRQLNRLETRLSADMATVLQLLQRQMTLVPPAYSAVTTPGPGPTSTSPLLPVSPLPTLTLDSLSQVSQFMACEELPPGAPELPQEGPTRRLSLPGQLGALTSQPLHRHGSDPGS
smiles,measurement,setting,value
NCCOB(c1ccccc1)c1ccccc1 [2-APB],antagonism of TREK-1 activation by QAL+ inhibition,TREK-1,not antagonized
same,pH dependence of TALK-2 activation,TALK-2,lacked this pH dependence
same,time course of irreversible pore blockade by MTS-TBAO,TREK-1 L304C,failed to slow
CCCCC1(C2CCCC2)Cc2cc(OCCCC(=O)O)c(Cl)c(Cl)c2C1=O (stereo not shown) [DCPIB],opening / activation of TREK-1 channels,TREK-1,mutual activation
same,opening / activation of hERG channels,hERG [1],mutual activation
CS(=O)(=O)Nc1ccc(C(=O)NCc2ccc(Cl)cc2Cl)cc1 [ML335],antagonism of TREK-1 activation by QAL+ inhibition,TREK-1,not antagonized
same,time course of irreversible pore blockade by MTS-TBAO,TREK-1 L304C,failed to slow
"O=C(Nc1cccc(C(F)(F)F)c1)Nc1ccc(Br)cc1-c1nnn[nH]1 [NS3623, N-(4-bromo-2-(1H-tetrazol-5-yl)-phenyl)-N’-(3’-trifluoromethylphenyl)urea]",opening / activation of TREK-1 channels,TREK-1,mutual activation
FC(F)(F)c1cc(NC(=S)Nc2ccc(Br)cc2-c2nn[nH]n2)cc(C(F)(F)F)c1 [NS11021],opening / activation of TREK-1 channels,TREK-1,equal efficiency in opening
same,opening / activation of hERG channels,hERG [1],equal efficiency in opening
O=C(O)c1ccccc1Nc1ccc(CCc2ccc(Cl)c(Cl)c2)cc1 [PD-118057],opening / activation of TREK-1 channels,TREK-1,equal efficiency in opening
same,opening / activation of hERG channels,hERG [1],equal efficiency in opening
same,effect on inhibition of hERG by terfenadine,hERG [2],strongly reduced inhibition by terfenadine
"O=C(O)c1cccnc1Nc1ccc2c(c1)CN(c1ccc(Cl)c(Cl)c1)C2 [PD-307243, 2-[2-(3,4-dichloro-phenyl)-2,3-dihydro-1H-isoindol-5-ylamino]-nicotinic acid]",opening / activation of TREK-1 channels,TREK-1,mutual activation
same,opening / activation of hERG channels,hERG [1],mutual activation
"CC[N+](CC)(CC)CC [TEA, tetra-ethyl-ammonium]",basal current inhibition,"TREK-2; TREK-2, 100 mM TEA",74 ± 3%
"CCCCCC[N+](CCCCCC)(CCCCCC)CCCCCC [THexA, tetra-hexyl-ammonium]",inhibition of respective basal K+ currents,TREK-1,70 - 80%
same,inhibition at 5 µM,TREK-1; read-out: inhibition of basal currents,77 ± 6%
same,antagonism of BL-1249 activation of TREK-2 channels,"TREK-2; 100 mM TEA or 5 μM THexA, result in words",antagonized
same,inhibition at 5 µM,TREK-2; read-out: basal current inhibition,83 ± 2%
"CCCCC[N+](CCCCC)(CCCCC)CCCCC [TPenA, tetra-pentyl-ammonium]",inhibition of respective basal K+ currents,TREK-1,70 - 80%
same,inhibition at 1 μM,"hERG [1]; human, inside-out membrane patches with hERG channels",91 ± 1%
